Test results as given in ChEMBL document CHEMBL3526099, “Metabolism of triethylenetetramine and 1,12-diamino-3,6,9-triazadodecane by the spermidine/spermine-N(1)-acetyltransferase and thialysine acetyltransferase” (Drug Metab Dispos, 2013).
Each block holds one molecule with its values, some of them ahead of it.

How the values were obtained:
[1] = target: T1, Diamine acetyltransferase 1 (Homo sapiens, UniProt P21673); assay: Drug metabolism in human HepG2 cells assessed as SSAT1-mediated (N1-acetyl)-spermidine formation at 100 uM for 24 hrs; type: ADME, cell-based; settings: hepg2, 24 h
Target sequence in this assay (P21673 whole entry): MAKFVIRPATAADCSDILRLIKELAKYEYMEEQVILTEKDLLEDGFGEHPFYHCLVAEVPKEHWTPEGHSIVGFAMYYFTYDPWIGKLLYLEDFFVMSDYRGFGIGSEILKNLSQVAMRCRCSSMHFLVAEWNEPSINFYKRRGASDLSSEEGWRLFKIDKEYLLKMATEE

[2] = test system: HepG2; assay: Drug metabolism in human HepG2 cells at 100 uM for 24 hrs in presence of SSAT1 shRNA; type: ADME, cell-based; settings: hepg2, 24 h
Outline: (§1)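 HepG2 cells were transduced with control, SSAT1 or SSAT2 shRNA lentiviral particles and stable clones selected with puromycin (5 µg/ml) for one week. Cells were plated overnight, then incubated 24 h with 1 mM TETA or 100 µM SpmTrien. Intracellular metabolites were measured. Means ± SD, n=3.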

[3] = target: T1, Diamine acetyltransferase 1; assay: Drug metabolism in human HepG2 cells assessed as SSAT1-mediated (N1-acetyl)-1,12-diamino-3,6,9-triazadodecane formation at 100 uM for 24 hrs in presence of SSAT2 shRNA; type: ADME, cell-based; settings: hepg2, 24 h; outline: as §1
Target sequence in this assay (P21673 whole entry): as above

[4] = target: T1, Diamine acetyltransferase 1; assay: Drug metabolism in human HepG2 cells assessed as SSAT1-mediated (N1-acetyl)-1,12-diamino-3,6,9-triazadodecane formation at 100 uM for 24 hrs; type: ADME, cell-based; settings: hepg2, 24 h
Target sequence in this assay (P21673 whole entry): as above

[5] = target: T1, Diamine acetyltransferase 1; assay: Drug metabolism in human HepG2 cells assessed as SSAT1-mediated (N1-acetyl)-spermine formation at 100 uM for 24 hrs; type: ADME, cell-based; settings: hepg2, 24 h
Target sequence in this assay (P21673 whole entry): as above

[6] = Drug metabolism in SSAT1-knockout mouse primary hepatocytes at 100 uM for 4 hrs; type: ADME, cell-based, Hepatocyte
Outline: (§2)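 Hepatocytes from SSAT1-KO or wild-type mouse liver were isolated by collagenase perfusion and plated on collagen I in William's E with dexamethasone, FBS and insulin. They were reverse-transfected with control or SSAT2 siRNA (100 nM) for 2 d, then exposed to 1 mM TETA or 100 µM SpmTrien for 4 h. Intracellular metabolites were measured. Means ± SD, n=3.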

[7] = target: T2, Diamine acetyltransferase 1 (Mus musculus, UniProt P48026); assay: Drug metabolism in mouse primary hepatocytes assessed as SSAT1-mediated (N1-acetyl)-1,12-diamino-3,6,9-triazadodecane formation at 100 uM for 4 hrs in presence of SSAT2 siRNA; type: ADME, cell-based, Hepatocyte; outline: as §2
[8] = target: T3, Thialysine N-epsilon-acetyltransferase (Homo sapiens, UniProt Q96F10); assay: Drug level in human HepG2 cells assessed as SSAT2-mediated compound formation treated with TETA at 1 mM for 24 hrs; type: ADME, cell-based; settings: hepg2, 24 h, 1000 µM
[9] = target: Thialysine N-epsilon-acetyltransferase (Mus musculus, UniProt Q6P8J2); assay: Drug level in mouse primary hepatocytes assessed as SSAT2-mediated compound formation per ug DNA treated with TETA at 1 mM for 4 hrs; settings: 1000 µM
[10] = target: T3, Thialysine N-epsilon-acetyltransferase; assay: Drug level in human HepG2 cells assessed as SSAT2-mediated compound formation treated with TETA at 1 mM for 24 hrs in presence of SSAT1 shRNA; type: ADME, cell-based; settings: hepg2, 24 h, 1000 µM; outline: as §1
[11] = target: T1, Diamine acetyltransferase 1; assay: Drug level in human HepG2 cells assessed as SSAT1-mediated compound formation treated with TETA at 1 mM for 24 hrs pretreated with 50 uM DENSpm for 24 hrs; settings: hepg2, 24 h, 1000 µM
Target sequence in this assay (P21673 whole entry, looked up): as the sequence (P21673 whole entry) above

[12] = target: T3, Thialysine N-epsilon-acetyltransferase; assay: Drug level in human HepG2 cells assessed as SSAT2-mediated compound formation per ug DNA treated with TETA at 1 mM for 24 hrs; type: ADME, cell-based; settings: hepg2, 24 h, 1000 µM
[13] = target: T2, Diamine acetyltransferase 1; assay: Drug level in mouse primary hepatocytes assessed as SSAT1-mediated compound formation per ug DNA treated with SpmTrien at 100 uM for 4 hrs
[14] = target: T3, Thialysine N-epsilon-acetyltransferase; assay: Activity of human recombinant SSAT2 assessed as compound formation treated with 1 mM SpmTrien for 50 mins by HPLC analysis; type: ADME
Outline: (§3)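 SpmTrien (1 mM) incubated with 50-100 ng human recombinant enzyme for 10-50 min at 37 °C in 100 mM Tris-HCl pH 7.8 containing 1 mM acetyl-CoA and 1 mM DTT. The reaction was stopped with sulphosalicylic acid containing diaminoheptane as internal standard, and acetylated products were quantified by HPLC.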

[15] = target: T1, Diamine acetyltransferase 1; assay: Drug level in human HepG2 cells assessed as SSAT1-mediated compound formation treated with SpmTrien at 100 uM for 24 hrs pretreated with 50 uM DENSpm for 24 hrs; type: ADME, cell-based; settings: hepg2, 24 h
Outline: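 HepG2 cells were pretreated for 24 h with 50 µM DENSpm or medium alone, washed, then incubated for 24 h with 1 mM TETA or 100 µM SpmTrien. Intracellular metabolites were measured from cell lysates. Means ± SD, n=3.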
Target sequence in this assay (P21673 whole entry): as above

[16] = target: T1, Diamine acetyltransferase 1; assay: Drug level in human HepG2 cells assessed as SSAT1-mediated compound formation treated with SpmTrien at 100 uM for 24 hrs; type: ADME, cell-based; settings: hepg2, 24 h
Target sequence in this assay (P21673 whole entry): as above

[17] = target: T1, Diamine acetyltransferase 1; assay: Drug level in human HepG2 cells assessed as SSAT1-mediated compound formation treated with SpmTrien at 100 uM for 24 hrs in presence of SSAT2 shRNA; type: ADME, cell-based; settings: hepg2, 24 h; outline: as §1
[18] = target: T1, Diamine acetyltransferase 1; assay: Activity of human recombinant SSAT1 assessed as compound formation treated with 1 mM SpmTrien for 50 mins by HPLC analysis; type: ADME; outline: as §3
[19] = target: T2, Diamine acetyltransferase 1; assay: Drug level in mouse primary hepatocytes assessed as SSAT1-mediated compound formation treated with 100 uM SpmTrien for 4 hrs in presence of SSAT2 siRNA; type: ADME, cell-based, Hepatocyte; outline: as §2
[20] = target: T1, Diamine acetyltransferase 1; assay: Drug level in human HepG2 cells assessed as SSAT1-mediated compound formation per ug DNA treated with Spm Trien at 100 uM for 24 hrs; type: ADME, cell-based; settings: hepg2, 24 h

T3 sequence (Q96F10 whole entry): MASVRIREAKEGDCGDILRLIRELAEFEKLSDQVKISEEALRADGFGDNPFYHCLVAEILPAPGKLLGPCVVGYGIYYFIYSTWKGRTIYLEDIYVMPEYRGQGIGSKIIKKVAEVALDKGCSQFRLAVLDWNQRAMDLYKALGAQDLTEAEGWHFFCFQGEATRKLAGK
T2 sequence (P48026 whole entry): as the sequence (P21673 whole entry) above, with V5K, A12S, E32D, L42Q, R119K, T169A counted along it
Thialysine N-epsilon-acetyltransferase (Mus musculus, UniProt Q6P8J2), sequence (Q6P8J2 whole entry): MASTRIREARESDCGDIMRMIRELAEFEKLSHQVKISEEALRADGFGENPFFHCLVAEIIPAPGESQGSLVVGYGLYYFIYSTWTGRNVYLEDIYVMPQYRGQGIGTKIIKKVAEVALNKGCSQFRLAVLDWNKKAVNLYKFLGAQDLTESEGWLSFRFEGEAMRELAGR

SMILES: NCCCNCCNCCNCCN
Drug metabolism [1]: metabolite_detected | Drug metabolism [2]: metabolite_not_detected | Drug metabolism [3]: metabolite_detected | Drug metabolism [4]: metabolite_detected | Drug metabolism [5]: metabolite_detected | Drug metabolism [6]: metabolite_not_detected | Drug metabolism [7]: metabolite_detected

SMILES: CC(=O)NCCCNCCCCN
Drug metabolism [8]: metabolite_detected | Drug metabolism [16]: metabolite_detected

SMILES: CC(=O)NCCCNCCCCNCCCN
Drug metabolism [8]: metabolite_detected | Drug metabolism [16]: metabolite_detected

Now from value to molecule:

Drug metabolism [8]: metabolite_detected | Drug metabolism [9]: 40 pmol/h | Drug metabolism [10]: metabolite_detected | Drug metabolism [11]: metabolite_detected | Drug metabolism [12]: 10 pmol/h
SMILES: CC(=O)NCCNCCNCCN

Drug metabolism [13]: 3.4 pmol/h | Drug metabolism [14]: 0.65 nmol | Drug metabolism [15]: metabolite_detected | Drug metabolism [16]: metabolite_detected | Drug metabolism [17]: metabolite_detected | Drug metabolism [18]: 12.8 nmol | Drug metabolism [19]: metabolite_detected | Drug metabolism [20]: 0.8 pmol/h
SMILES: CC(=O)NCCNCCNCCNCCCN

Drug metabolism [14]: 1.1 nmol | Drug metabolism [15]: metabolite_detected | Drug metabolism [18]: 4.2 nmol
SMILES: CC(=O)NCCCNCCNCCNCCN
